In ChEMBL document CHEMBL3797056, “An evaluation of Minor Groove Binders as anti-Trypanosoma brucei brucei therapeutics” (Eur J Med Chem, 2016):
Active and inactive are the calls of the source. No cut-off for these calls is given here.

What was measured:
[1] = Selectivity index, ratio of IC50 for HEK293 cells to IC50 for Trypanosoma brucei brucei Lister 427 bloodstream forms; format: toxicity, cell-based; settings: human, read-out: Ratio IC50
HEK293 = experiment: Cytotoxicity against HEK293 cells assessed as growth inhibition after 72 hrs by alamar blue viability assay; format: cell-based; settings: Homo sapiens, HEK293, 72 h
Procedure, shortened: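 HEK 293 cells kept in DMEM + 10% FBS at 37 °C, 5% CO2, harvested at 80% confluence, 2000 cells/well, equilibrated overnight. Serial compound dilutions for 72 h; puromycin positive control, 0.4% DMSO negative. […] Two experiments, duplicate points.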

[2] = system: Trypanosoma brucei brucei; experiment: Antitrypanosomal activity against Trypanosoma brucei brucei Lister 427 bloodstream forms incubated for 48 hrs by alamar blue assay; format: functional, organism-based; settings: Lister 427, 48 h
[3] = Drug uptake in Trypanosoma brucei brucei Lister 427 bloodstream forms nucleus at 50 uM after 2 hrs by FITC/DsRed staining based fluorescence microscopic analysis; format: ADME
Procedure, shortened: (§1)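 Parasites at 1 × 10^7 cells/mL exposed to 50 μM compound for 2 h at 37 °C, humidified 5% CO2. Washed in PBS, mixed 1:1 with 2% w/v low-melting agarose and spread under a coverslip for fluorescence microscopy.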

[4] = system: Trypanosoma brucei brucei; experiment: Binding affinity to kinetoplast DNA in Trypanosoma brucei brucei Lister 427 bloodstream forms at 50 uM after 2 hrs by FITC/DsRed staining based fluorescence microscopic analysis; procedure, shortened: as §1

Structure (SMILES)	selectivity ratio [1]	IC50 (HEK293) [µM]	other results
CC(C)CCc1sc(NC(=O)c2cc(NC(=O)c3cc(/C=C/c4ccc([N+](=O)[O-])cc4)cn3C)cn2C)nc1C(=O)NCCN1CCOCC1	> 1850		
Cn1cc(NC(=O)c2cc(NC(=O)c3ccc(/C=C/c4ccc5nonc5c4)cc3)cn2C)cc1C(=O)NCCN1CCOCC1	> 1050	> 20	
COc1cccc(C(=N)Nc2cc(C(=O)Nc3cc(C(=O)Nc4nc(C(=O)NCCN5CCOCC5)c(C(C)C)s4)n(C)c3)n(C)c2)c1			IC50 [2]: > 75 µM
CC(C)CCc1sc(NC(=O)c2cc(NC(=O)c3ccc(/C=C/c4ccc5ccccc5c4)cc3)cn2C)nc1C(=O)NCCN1CCOCC1	> 500	> 20	
Cn1cc(NC(=O)c2cc(NC(=O)c3ccc(/C=C/c4ccc5nsnc5c4)cc3)cn2C)cc1C(=O)NCCN1CCOCC1	> 2740	> 20	
Cn1cc(NC(=O)c2cc(NC(=O)c3cc(NC(=O)c4cc5ccccc5cn4)cn3C)cn2C)cc1C(=O)NCCCN1CCOCC1	> 2940	> 20	
CN(C)c1ccc(/C=C/c2ccc(C(=O)Nc3cc(C(=O)Nc4cc(C(=O)NCCN5CCOCC5)n(C)c4)n(C)c3)cn2)cc1			Drug uptake [3]: Active; Activity [4]: Active
Cn1cc(NC(=O)c2cc(NC(=O)c3cc(NC=O)cn3C)cn2C)cc1C(=O)NCCN1CCOCC1			IC50 [2]: 48 µM
